The target of this test is T1, Corticotropin-releasing factor receptor 1 (Homo sapiens, UniProt P34998).
T1 sequence (P34998 whole entry): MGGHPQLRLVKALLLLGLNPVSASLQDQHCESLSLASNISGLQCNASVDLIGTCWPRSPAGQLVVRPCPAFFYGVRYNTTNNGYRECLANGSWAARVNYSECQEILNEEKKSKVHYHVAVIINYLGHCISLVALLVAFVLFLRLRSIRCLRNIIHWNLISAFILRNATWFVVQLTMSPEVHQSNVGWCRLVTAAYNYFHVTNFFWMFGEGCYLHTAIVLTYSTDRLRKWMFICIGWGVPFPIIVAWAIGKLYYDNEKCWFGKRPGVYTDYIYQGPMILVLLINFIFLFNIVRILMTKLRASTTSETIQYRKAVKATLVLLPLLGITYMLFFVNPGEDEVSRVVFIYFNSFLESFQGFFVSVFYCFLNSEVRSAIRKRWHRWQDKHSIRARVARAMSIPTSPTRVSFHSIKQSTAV
Kind of test: Binding affinity at human CRF1 receptor (CRFR1) on HeLA cell membranes. In kind it is cell-based. The procedure, abridged:
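Membranes from HeLa cells transfected with a plasmid encoding human CRFR1, precoupled to WGA scintillation proximity beads. Bead-bound radioactivity counted by scintillation. Ki reported; curves from three determinations, each in duplicate.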

Here are results for 9 compounds from ChEMBL document CHEMBL1149320, “New class of corticotropin-releasing factor (CRF) antagonists: small peptides having high binding affinity for CRF receptor” (J Med Chem, 2004).

Bridge positions count the residues as written; N and C are the ends. Square brackets hold non-standard residues; d marks the D form. Peptide text beside a SMILES is read from it. ξ: configuration not given here. Cha = N[C@@H](CC1CCCCC1)C(=O)O; ξR = N=C(N)NCCCC(N)C(=O)O; Nle = CCCC[C@H](N)C(=O)O

For `CCCC[C@H](NC(=O)[C@H](CC(C)C)NC(=O)[C@H](CCCCN)NC(=O)[C@H](CCCNC(=N)N)NC(=O)[C@H](CC(C)C)NC(=O)[C@@H]1CCCCNC(=O)CC[C@H](NC(C)=O)C(=O)N[C@@H](C)C(=O)N[C@@H](CC(C)C)C(=O)N1)C(=O)N[C@@H](CCC(=O)O)C(=O)N[C@H](C(=O)N[C@H](C(N)=O)[C@@H](C)CC)[C@@H](C)CC` (Ac-EALKLRKL[Nle]EII-NH2; lactam 1-4), where the note is “hela”, the affinity corresponds to a Ki of 48.9 nM.
As for `CCCC[C@H](NC(=O)[C@H](CC(C)C)NC(=O)[C@H](CCCCN)NC(=O)[C@H](CCCN=C(N)N)NC(=O)[C@H](CC(N)=O)NC(=O)[C@@H]1CCCCNC(=O)CC[C@H](NC(C)=O)C(=O)N[C@@H](CC(=O)O)C(=O)N[C@@H](Cc2c[nH]cn2)C(=O)N1)C(=O)N[C@@H](CCC(=O)O)C(=O)N[C@H](C(=O)N[C@H](C(N)=O)[C@@H](C)CC)[C@@H](C)CC` (Ac-EDHKNRKL[Nle]EII-NH2; lactam 1-4), the inhibition constant Ki (commonly a measure of affinity in units of concentration, obtained from inhibition or displacement) was above 1000 nM.
The compound `CCCC[C@H](NC(=O)[C@H](CC(C)C)NC(=O)[C@H](CCCCN)NC(=O)[C@H](CCCN=C(N)N)NC(=O)[C@H](CC(C)C)NC(=O)[C@@H]1CCCCNC(=O)CC[C@H](NC(C)=O)C(=O)N[C@@H](C)C(=O)N[C@@H](Cc2c[nH]cn2)C(=O)N1)C(=O)N[C@@H](CCC(=O)O)C(=O)N[C@H](C(=O)N[C@H](C(N)=O)[C@@H](C)CC)[C@@H](C)CC` (Ac-EAHKLRKL[Nle]EII-NH2; lactam 1-4) came in with a Ki above 1000 nM.
Take `CC[C@H](C)[C@H](NC(=O)[C@@H](NC(=O)[C@H](CC(=O)O)NC(=O)[C@H](CC1CCCCC1)NC(=O)[C@H](CC(C)C)NC(=O)[C@H](CCCCN)NC(=O)[C@H](CCCNC(=N)N)NC(=O)[C@H](CC(N)=O)NC(=O)[C@@H]1CCCCNC(=O)CC[C@H](NC(C)=O)C(=O)N[C@@H](C)C(=O)N[C@@H](CCC(=O)O)C(=O)N1)[C@@H](C)CC)C(N)=O` (Ac-EAEKNRKL[Cha]DII-NH2; lactam 1-4): the affinity (hela), expressed as Ki, was 5.5 nM. That is a single-digit nanomolar value.
Take `CCCC[C@H](NC(=O)[C@H](CC(C)C)NC(=O)[C@H](CCCCN)NC(=O)[C@H](CCCN=C(N)N)NC(=O)[C@H](CC(N)=O)NC(=O)[C@@H]1CCCCNC(=O)CC[C@H](NC(C)=O)C(=O)N[C@H](C)C(=O)N[C@@H](Cc2ccccc2)C(=O)N1)C(=O)N[C@@H](CCC(=O)O)C(=O)N[C@H](C(=O)N[C@H](C(N)=O)[C@@H](C)CC)[C@@H](C)CC`: for the setting “hela”, the Ki is above 1000 nM.
`CCCC[C@H](NC(=O)[C@H](CC(C)C)NC(=O)[C@H](CCCCN)NC(=O)[C@H](CCCN=C(N)N)NC(=O)[C@H](CC(=O)O)NC(=O)[C@@H]1CCCCNC(=O)CC[C@H](NC(C)=O)C(=O)N[C@@H](C)C(=O)N[C@@H](Cc2c[nH]cn2)C(=O)N1)C(=O)N[C@@H](CCC(=O)O)C(=O)N[C@H](C(=O)N[C@H](C(N)=O)[C@@H](C)CC)[C@@H](C)CC` (Ac-EAHKDRKL[Nle]EII-NH2; lactam 1-4): the Ki was above 1000 nM.
The compound `CCCC[C@H](NC(=O)[C@H](CC(C)C)NC(=O)[C@H](CCCCN)NC(=O)C(CCCN=C(N)N)NC(=O)[C@H](CC(N)=O)NC(=O)[C@@H]1CCCCNC(=O)CC[C@H](NC(C)=O)C(=O)N[C@@H](C)C(=O)N[C@@H](CCCCN)C(=O)N1)C(=O)N[C@@H](CCC(=O)O)C(=O)N[C@H](C(=O)N[C@H](C(N)=O)[C@@H](C)CC)[C@@H](C)CC` (some centres undefined) (Ac-EAKKN[ξR]KL[Nle]EII-NH2; lactam 1-4) registered an inhibition constant (Ki) (hela) of 44.8 nM.
Compound `CC[C@H](C)[C@H](NC(=O)[C@@H](NC(=O)[C@H](CC(=O)O)NC(=O)[C@H](CC1CCCCC1)NC(=O)[C@H](CC(C)C)NC(=O)[C@H](CCCCN)NC(=O)[C@H](CCCNC(=N)N)NC(=O)[C@H](CC(C)C)NC(=O)[C@@H]1CCCCNC(=O)CC[C@H](NC(C)=O)C(=O)N[C@H](C)C(=O)N[C@@H](CCC(=O)O)C(=O)N1)[C@@H](C)CC)C(N)=O` registered a Ki (hela) of 3.1 nM.
Consider `CCCC[C@H](NC(=O)[C@H](CC(C)C)NC(=O)[C@H](CCCCN)NC(=O)[C@H](CCCN=C(N)N)NC(=O)[C@H](CCC(N)=O)NC(=O)[C@@H]1CCCCNC(=O)CC[C@H](NC(C)=O)C(=O)N[C@@H](C)C(=O)N[C@@H](Cc2c[nH]cn2)C(=O)N1)C(=O)N[C@@H](CCC(=O)O)C(=O)N[C@H](C(=O)N[C@H](C(N)=O)[C@@H](C)CC)[C@@H](C)CC` (Ac-EAHKQRKL[Nle]EII-NH2; lactam 1-4), for which the inhibition constant (Ki) was above 1000 nM.
